The results in this text go back to ChEMBL document CHEMBL1255347, “Multiclonal outbreak of Klebsiella pneumoniae producing extended-spectrum beta-lactamase CTX-M-2 and novel variant CTX-M-59 in a neonatal intensive care unit in Brazil” (2008).

Converted amounts (≈) assume the structure as drawn.

A word on the MIC: it is the lowest concentration that inhibits growth of the organism.

One experiment has as its system Klebsiella pneumoniae. The experiment can be described thus: Antimicrobial activity against CTX-M-2 and TEM-1 producing Klebsiella pneumoniae transconjugants/transformants with PFGE pulsotype H by Etest. The class given is functional.
Details: not given
The method, boiled down: (§1)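 The recipient was E. coli XL1-Blue Rifr NAr. Plasmids moved by broth mating, with transconjugants selected on LB agar containing ampicillin, rifampin and nalidixic acid, each at 50 μg/ml. Where mating failed, alkaline-lysis plasmid extracts were electroporated and selected on ampicillin 50 μg/ml. β-lactam MICs were read by Etest, with and without clavulanic acid.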
In turn, `C[C@@H](O)[C@H]1C(=O)N2C(C(=O)O)=C(S[C@@H]3CN[C@H](C(=O)Nc4cccc(C(=O)O)c4)C3)[C@H](C)[C@H]12` displayed an MIC of 0.094 µg/mL (≈ 0.198 µM).

For the next experiment, the system named is Klebsiella pneumoniae. The experiment can be described thus: Antimicrobial activity against CTX-M-2 producing Klebsiella pneumoniae with PFGE pulsotype A by Etest. The class given is functional.
Details: not given
The method, boiled down:
(§2)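 Clinical K. pneumoniae isolates from a neonatal ICU outbreak near São Paulo were typed by XbaI PFGE using Tenover criteria. Cultures were grown in LB broth at 37°C. Etest MICs followed the manufacturer's instructions, with cefotaxime and ceftazidime each tested with and without clavulanic acid.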
The molecule `C[C@@H](O)[C@H]1C(=O)N2C(C(=O)O)=C(S[C@@H]3CN[C@H](C(=O)Nc4cccc(C(=O)O)c4)C3)[C@H](C)[C@H]12` returned an MIC of 1.5 µg/mL (≈ 3.15 µM).

In another experiment the test system is Klebsiella pneumoniae. In words: Antimicrobial activity against CTX-M-59 and TEM-1 producing Klebsiella pneumoniae transconjugants/transformants with PFGE pulsotype E by Etest. The class given is functional.
Details: not given
The method, boiled down: as §1
Turning to `C[C@@H](O)[C@H]1C(=O)N2C(C(=O)O)=C(S[C@@H]3CN[C@H](C(=O)Nc4cccc(C(=O)O)c4)C3)[C@H](C)[C@H]12`, the MIC was determined as 0.094 µg/mL (≈ 0.198 µM).

For a further experiment, the system named is Klebsiella pneumoniae. The experiment can be described thus: Antimicrobial activity against CTX-M-59 producing Klebsiella pneumoniae with PFGE pulsotype C by Etest. The class given is functional.
Details: not given
In the case of `C[C@@H](O)[C@H]1C(=O)N2C(C(=O)O)=C(S[C@@H]3CN[C@H](C(=O)Nc4cccc(C(=O)O)c4)C3)[C@H](C)[C@H]12`, the lowest concentration to inhibit growth (MIC) was 1.5 µg/mL (≈ 3.15 µM).

The next experiment relates to Klebsiella pneumoniae. The experiment can be described thus: Antimicrobial activity against CTX-M-2 producing Klebsiella pneumoniae with PFGE pulsotype J by Etest. It counts as functional.
Details: not given
`C[C@@H](O)[C@H]1C(=O)N2C(C(=O)O)=C(S[C@@H]3CN[C@H](C(=O)Nc4cccc(C(=O)O)c4)C3)[C@H](C)[C@H]12` registered an MIC of 1.5 µg/mL (≈ 3.15 µM).

In the next experiment the test system is Klebsiella pneumoniae. In words: Antimicrobial activity against CTX-M-2 and TEM-1 producing Klebsiella pneumoniae transconjugants/transformants with PFGE pulsotype F by Etest.
Details: not given
It counts as functional. The method, boiled down: as §1
`C[C@@H](O)[C@H]1C(=O)N2C(C(=O)O)=C(S[C@@H]3CN[C@H](C(=O)Nc4cccc(C(=O)O)c4)C3)[C@H](C)[C@H]12`: the MIC is 0.125 µg/mL (≈ 0.263 µM).

Another experiment concerns Escherichia coli. In words: Antimicrobial activity against Escherichia coli str. K-12 substr. DH10B harboring plasmid CTX-M-2. It counts as functional. The conditions noted are these: K-12 DH10B. The method, boiled down:
(§3)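 blaCTX-M PCR products were cut with XbaI/BamHI and cloned into pBC-SK(−), then electroporated into E. coli DH10B. Transformants were selected on LB agar with ampicillin 50 μg/ml and chloramphenicol 30 μg/ml, and sequences were confirmed. These clones were used for β-lactam MICs, with and without clavulanic acid.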
As to `C[C@@H](O)[C@H]1C(=O)N2C(C(=O)O)=C(S[C@@H]3CN[C@H](C(=O)Nc4cccc(C(=O)O)c4)C3)[C@H](C)[C@H]12`, the MIC was found to be 0.016 µg/mL (≈ 0.0336 µM).

In a further experiment the test system is Klebsiella pneumoniae. In words: Antimicrobial activity against CTX-M-2 and TEM-1 producing Klebsiella pneumoniae transconjugants/transformants with PFGE pulsotype B by Etest. It counts as functional.
Details: not given
The method, boiled down:
as §1
Molecule `C[C@@H](O)[C@H]1C(=O)N2C(C(=O)O)=C(S[C@@H]3CN[C@H](C(=O)Nc4cccc(C(=O)O)c4)C3)[C@H](C)[C@H]12` gave an MIC of 0.125 µg/mL (≈ 0.263 µM).

The test system of another experiment is Klebsiella pneumoniae. In words: Antimicrobial activity against SHV-5 producing Klebsiella pneumoniae with PFGE pulsotype D by Etest.
Details: not given
It counts as functional. The method, boiled down:
as §2
In the case of `C[C@@H](O)[C@H]1C(=O)N2C(C(=O)O)=C(S[C@@H]3CN[C@H](C(=O)Nc4cccc(C(=O)O)c4)C3)[C@H](C)[C@H]12`, it took 0.094 µg/mL (≈ 0.198 µM) to inhibit growth (MIC).

Another experiment relates to Escherichia coli. In words: Antimicrobial activity against Escherichia coli str. K-12 substr. DH10B harboring plasmid CTX-M-59. The class given is functional. The conditions noted are these: K-12 DH10B. The method, boiled down:
as §3
Molecule `C[C@@H](O)[C@H]1C(=O)N2C(C(=O)O)=C(S[C@@H]3CN[C@H](C(=O)Nc4cccc(C(=O)O)c4)C3)[C@H](C)[C@H]12` registered an MIC of 0.016 µg/mL (≈ 0.0336 µM).

In another experiment the test system is Klebsiella pneumoniae. In words: Antimicrobial activity against CTX-M-2 and TEM-1 producing Klebsiella pneumoniae transconjugants/transformants with PFGE pulsotype J by Etest. It counts as functional.
Details: not given
The method, boiled down:
as §1
The molecule `C[C@@H](O)[C@H]1C(=O)N2C(C(=O)O)=C(S[C@@H]3CN[C@H](C(=O)Nc4cccc(C(=O)O)c4)C3)[C@H](C)[C@H]12` displayed an MIC of 0.094 µg/mL (≈ 0.198 µM).

The subject of the next experiment is Klebsiella pneumoniae. In words: Antimicrobial activity against CTX-M-2 producing Klebsiella pneumoniae with PFGE pulsotype B by Etest.
Details: not given
The class given is functional. The method, boiled down: as §2
`C[C@@H](O)[C@H]1C(=O)N2C(C(=O)O)=C(S[C@@H]3CN[C@H](C(=O)Nc4cccc(C(=O)O)c4)C3)[C@H](C)[C@H]12` came in with an MIC of 1 µg/mL (≈ 2.1 µM).

The next experiment relates to Klebsiella pneumoniae. In words: Antimicrobial activity against CTX-M-59 producing Klebsiella pneumoniae with PFGE pulsotype E by Etest. The class given is functional.
Details: not given
`C[C@@H](O)[C@H]1C(=O)N2C(C(=O)O)=C(S[C@@H]3CN[C@H](C(=O)Nc4cccc(C(=O)O)c4)C3)[C@H](C)[C@H]12` came in with an MIC of 1.5 µg/mL (≈ 3.15 µM).

The next experiment deals with Klebsiella pneumoniae. In words: Antimicrobial activity against CTX-M-2 producing Klebsiella pneumoniae with PFGE pulsotype H by Etest. The class given is functional.
Details: not given
The method, boiled down:
as §2
The molecule `C[C@@H](O)[C@H]1C(=O)N2C(C(=O)O)=C(S[C@@H]3CN[C@H](C(=O)Nc4cccc(C(=O)O)c4)C3)[C@H](C)[C@H]12` had an MIC of 2 µg/mL (≈ 4.21 µM).

The test system of a further experiment is Klebsiella pneumoniae. In words: Antimicrobial activity against CTX-M-59 producing Klebsiella pneumoniae with PFGE pulsotype G by Etest. It counts as functional.
Details: not given
The method, boiled down: as §2
`C[C@@H](O)[C@H]1C(=O)N2C(C(=O)O)=C(S[C@@H]3CN[C@H](C(=O)Nc4cccc(C(=O)O)c4)C3)[C@H](C)[C@H]12`: 1.5 µg/mL (≈ 3.15 µM) was the least that counted as inhibitory (MIC).

The next experiment concerns Klebsiella pneumoniae. In words: Antimicrobial activity against CTX-M-2 producing Klebsiella pneumoniae with PFGE pulsotype F by Etest. It counts as functional.
Details: not given
`C[C@@H](O)[C@H]1C(=O)N2C(C(=O)O)=C(S[C@@H]3CN[C@H](C(=O)Nc4cccc(C(=O)O)c4)C3)[C@H](C)[C@H]12` registered an MIC of 1.5 µg/mL (≈ 3.15 µM).

In another experiment the test system is Klebsiella pneumoniae. The experiment can be described thus: Antimicrobial activity against CTX-M-2 and TEM-1 producing Klebsiella pneumoniae transconjugants/transformants with PFGE pulsotype I by Etest. The class given is functional.
Details: not given
The method, boiled down: as §1
The molecule `C[C@@H](O)[C@H]1C(=O)N2C(C(=O)O)=C(S[C@@H]3CN[C@H](C(=O)Nc4cccc(C(=O)O)c4)C3)[C@H](C)[C@H]12` returned an MIC of 0.032 µg/mL (≈ 0.0673 µM).

Another experiment concerns Klebsiella pneumoniae. In words: Antimicrobial activity against SHV-5 producing Klebsiella pneumoniae transconjugants/transformants with PFGE pulsotype D by Etest. The class given is functional.
Details: not given
The method, boiled down: as §1
Consider `C[C@@H](O)[C@H]1C(=O)N2C(C(=O)O)=C(S[C@@H]3CN[C@H](C(=O)Nc4cccc(C(=O)O)c4)C3)[C@H](C)[C@H]12`, for which 0.012 µg/mL (≈ 0.0252 µM) was the least that counted as inhibitory (MIC).

The next experiment relates to Klebsiella pneumoniae. The experiment can be described thus: Antimicrobial activity against CTX-M-59 and TEM-1 producing Klebsiella pneumoniae transconjugants/transformants with PFGE pulsotype G by Etest. It counts as functional.
Details: not given
The method, boiled down: as §1
Regarding `C[C@@H](O)[C@H]1C(=O)N2C(C(=O)O)=C(S[C@@H]3CN[C@H](C(=O)Nc4cccc(C(=O)O)c4)C3)[C@H](C)[C@H]12`, the MIC turned out to be 0.125 µg/mL (≈ 0.263 µM).

In another experiment the test system is Klebsiella pneumoniae. The experiment can be described thus: Antimicrobial activity against CTX-M-59 and TEM-1 producing Klebsiella pneumoniae transconjugants/transformants with PFGE pulsotype C by Etest. The class given is functional.
Details: not given
The method, boiled down:
as §1
Regarding `C[C@@H](O)[C@H]1C(=O)N2C(C(=O)O)=C(S[C@@H]3CN[C@H](C(=O)Nc4cccc(C(=O)O)c4)C3)[C@H](C)[C@H]12`, the MIC was 0.064 µg/mL (≈ 0.135 µM).

For the next experiment, the system named is Klebsiella pneumoniae. The experiment can be described thus: Antimicrobial activity against CTX-M-2 and TEM-1 producing Klebsiella pneumoniae transconjugants/transformants with PFGE pulsotype A by Etest. It counts as functional.
Details: not given
The method, boiled down:
as §1
As for `C[C@@H](O)[C@H]1C(=O)N2C(C(=O)O)=C(S[C@@H]3CN[C@H](C(=O)Nc4cccc(C(=O)O)c4)C3)[C@H](C)[C@H]12`, inhibition of growth (MIC) required 0.125 µg/mL (≈ 0.263 µM).

The test system of a further experiment is Klebsiella pneumoniae. In words: Antimicrobial activity against CTX-M-2 producing Klebsiella pneumoniae with PFGE pulsotype I by Etest. The class given is functional.
Details: not given
`C[C@@H](O)[C@H]1C(=O)N2C(C(=O)O)=C(S[C@@H]3CN[C@H](C(=O)Nc4cccc(C(=O)O)c4)C3)[C@H](C)[C@H]12`: the MIC came out at 1 µg/mL (≈ 2.1 µM).
